# ChEMBL document CHEMBL1938268, “Synthesis, characterization and in vitro biological evaluation of some novel diarylsulfonylureas as potential cytotoxic and antimicrobial agents” (Bioorg Med Chem Lett, 2012)
# What was measured:
# Pseudomonas aeruginosa = test: Antibacterial activity against Pseudomonas aeruginosa NCIM 2036 after 24 hrs by agar well diffusion assay; type: functional; details: NCIM 2036, 24 h
# Summary of the method: (§1)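 Agar well diffusion per NCCLS; NCIM standard strains. Nutrient agar seeded with 0.1 mL bacterial suspension in sterile 0.85% saline at 10⁵ CFU/mL. Plates in triplicate, 37 0.5 °C, 24 h. MIC taken as lowest concentration giving complete growth inhibition.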
# Escherichia coli = test: Antibacterial activity against Escherichia coli NCIM 2065 after 24 hrs by agar well diffusion assay; type: functional; details: NCIM 2065, 24 h; summary of the method: as §1
# Aspergillus oryzae = test: Antifungal activity against Aspergillus oryzae NCIM 643 after 48 hrs by agar well diffusion assay; type: functional; details: NCIM 643, 48 h
# Summary of the method: (§2)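 Fungal spore suspensions in sterile distilled water set to final 10⁶ CFU/mL; 0.1 mL spread on Potato-Dextrose-Agar. NCCLS agar well diffusion with NCIM standard strains: 6 mm wells given 0.1 mL compound diluted in 1% DMSO, final 16 to 512 µg/mL. Triplicate plates held 48 h at 28 0.2 °C. MIC is lowest concentration fully inhibiting growth.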
# Proteus vulgaris = test: Antibacterial activity against Proteus vulgaris NCIM 2813 after 24 hrs by agar well diffusion assay; type: functional; details: NCIM 2813, 24 h; summary of the method: as §1
# Staphylococcus aureus = test: Antibacterial activity against Staphylococcus aureus NCIM 2079 after 24 hrs by agar well diffusion assay; type: functional; details: NCIM 2079, 24 h; summary of the method: as §1
# Micrococcus luteus = test: Antibacterial activity against Micrococcus luteus NCIM 2155 after 24 hrs by agar well diffusion assay; type: functional; details: NCIM 2155, 24 h; summary of the method: as §1
# Klebsiella pneumoniae = test: Antibacterial activity against Klebsiella pneumoniae NCIM 5082 after 24 hrs by agar well diffusion assay; type: functional; details: NCIM 5082, 24 h; summary of the method: as §1
# Candida albicans = test: Antifungal activity against Candida albicans NCIM 3102 after 48 hrs by agar well diffusion assay; type: functional; details: NCIM 3102, 48 h; summary of the method: as §2
# Bacillus pumilus = test: Antibacterial activity against Bacillus pumilus NCIM 2327 after 24 hrs by agar well diffusion assay; details: NCIM 2327, 24 h
# Aspergillus niger = test: Antifungal activity against Aspergillus niger NCIM 548 after 48 hrs by agar well diffusion assay; type: functional; details: NCIM 548, 48 h; summary of the method: as §2
# [1] = Toxicity against Brine shrimp nauplii after 24 hrs; type: organism-based; details: artemia salina, in vivo; read-out: ED50
# Summary of the method: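 Artemia salina nauplii hatched 38 h in sterile brine (sea salt 38 g/L, pH 8.5) under aeration; 10 nauplii per vial exposed to graded compound concentrations in 5 mL final volume, 37 °C, 24 h under incandescent light. Survivors counted; percent lethality versus vehicle-treated controls; ED50 from probit analysis; podophyllotoxin positive control.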
# Penicillium chrysogenum = test: Antifungal activity against Penicillium chrysogenum NCIM 738 after 48 hrs by agar well diffusion assay; type: functional; details: NCIM 738, 48 h; summary of the method: as §2
# Bacillus subtilis = test: Antibacterial activity against Bacillus subtilis NCIM 2063 after 24 hrs by agar well diffusion assay; type: functional; details: NCIM 2063, 24 h; summary of the method: as §1
Compound,MIC (Pseudomonas aeruginosa) [µg/mL],MIC (Escherichia coli) [µg/mL],MIC (Aspergillus oryzae) [µg/mL],MIC (Proteus vulgaris) [µg/mL],MIC (Staphylococcus aureus) [µg/mL],MIC (Micrococcus luteus) [µg/mL],MIC (Klebsiella pneumoniae) [µg/mL],MIC (Candida albicans) [µg/mL],MIC (Bacillus pumilus) [µg/mL],MIC (Aspergillus niger) [µg/mL],LC50 at 24 h [1] [µg/mL],MIC (Penicillium chrysogenum) [µg/mL],MIC (Bacillus subtilis) [µg/mL]
Cc1ccc(S(=O)(=O)NC(=O)Nc2ccccc2C(=O)/C=C/c2ccccc2)cc1,512,512,512,512,512,512,512,512,512,512,25,512,512
COc1ccc(/C=C/C(=O)c2ccccc2NC(=O)NS(=O)(=O)c2ccc(C)cc2)cc1OC,32,64,128,128,64,128,128,128,64,128,12.9,128,32
CCOc1cc(/C=C/C(=O)c2ccccc2NC(=O)NS(=O)(=O)c2ccc(C)cc2)ccc1O,128,64,512,512,128,512,512,512,64,512,19.2,512,128
COc1cccc(/C=C/C(=O)c2ccccc2NC(=O)NS(=O)(=O)c2ccc(C)cc2)c1,128,128,128,128,128,128,128,128,128,128,23.2,128,128
Cc1ccc(S(=O)(=O)NC(=O)Nc2ccccc2C(=O)/C=C/C=C/c2ccccc2)cc1,128,128,256,256,128,256,256,256,128,256,18.2,256,128
COc1ccc(/C=C/C(=O)c2ccccc2NC(=O)NS(=O)(=O)c2ccc(C)cc2)c(OC)c1,32,32,128,128,32,128,128,128,32,128,16,128,32
Cc1ccc(S(=O)(=O)NC(=O)Nc2ccccc2C(=O)/C=C/c2cccc(Br)c2)cc1,32,16,128,16,64,16,128,128,16,64,4.02,128,16
Cc1ccc(S(=O)(=O)NC(=O)Nc2ccccc2C(=O)/C=C/c2ccccc2[N+](=O)[O-])cc1,16,32,16,32,16,32,32,16,16,16,40.1,16,16
Cc1ccc(S(=O)(=O)NC(=O)Nc2ccccc2C(=O)/C=C/c2c3ccccc3cc3ccccc23)cc1,512,512,512,512,512,512,512,512,512,512,44.3,512,512
Cc1ccc(S(=O)(=O)NC(=O)Nc2ccccc2C(=O)/C=C/c2cccc(O)c2)cc1,512,512,512,512,512,512,512,512,512,512,39.3,512,512
Cc1ccc(S(=O)(=O)NC(=O)Nc2ccccc2C(=O)/C=C/c2ccc(Cl)cc2)cc1,32,32,64,64,32,64,64,64,32,64,6.92,64,32
Cc1ccc(S(=O)(=O)NC(=O)Nc2ccccc2C(=O)/C=C/c2cccnc2)cc1,128,128,128,128,128,128,128,128,128,128,14.1,128,128
Cc1ccc(S(=O)(=O)NC(=O)Nc2ccccc2C(=O)/C=C/c2ccc(O)cc2)cc1,256,128,128,128,256,128,128,128,128,128,24.3,128,256
Cc1ccc(S(=O)(=O)NC(=O)Nc2ccccc2C(=O)/C=C/c2ccncc2)cc1,128,64,64,64,64,64,64,64,64,64,16.8,64,128
COc1cc(/C=C/C(=O)c2ccccc2NC(=O)NS(=O)(=O)c2ccc(C)cc2)ccc1O,64,64,128,128,128,128,128,128,64,128,17.8,128,64
Cc1ccc(S(=O)(=O)NC(=O)Nc2ccccc2C(=O)/C=C/c2cc(O)ccc2[N+](=O)[O-])cc1,16,16,64,64,16,64,64,32,16,64,18.3,64,16
Cc1ccc(S(=O)(=O)NC(=O)Nc2ccccc2C(=O)/C=C/c2ccc(Cl)cc2Cl)cc1,16,32,64,64,32,64,64,64,32,64,8.34,64,16
Cc1ccc(S(=O)(=O)NC(=O)Nc2ccccc2C(=O)/C=C/c2ccc[nH]2)cc1,256,128,256,256,128,256,256,256,128,256,32.1,256,256
Cc1ccc(S(=O)(=O)NC(=O)Nc2ccccc2C(=O)/C=C/c2ccccc2O)cc1,512,512,256,256,256,256,256,256,512,256,32.3,256,512
Cc1ccc(S(=O)(=O)NC(=O)Nc2ccccc2C(=O)/C=C/c2ccc(N(C)C)cc2)cc1,64,64,256,128,64,128,128,128,64,256,38.1,256,64
COc1cc([C@@H]2c3cc4c(cc3[C@H](O)[C@H]3COC(=O)[C@H]23)OCO4)cc(OC)c1OC [PODOFILOX],–,–,–,–,–,–,–,–,–,–,3.61,–,–
CC(=O)N1CCN(c2ccc(OCC3COC(Cn4ccnc4)(c4ccc(Cl)cc4Cl)O3)cc2)CC1 (stereo not given) [KETOCONAZOLE],–,–,16,–,–,–,–,16,–,16,–,16,–
